Among the data in ChEMBL document CHEMBL1121441, “Synthesis and properties of the sulfonyl analogues of 4(5)-aminoimidazole-5(4)-carboxamide, 4(5)-(formylamino)imidazole-5(4)-carboxamide, guanine, and xanthine” (J Med Chem, 1980) are pKa and inhibition values, retold here.

Each structure is given as a SMILES string. Activity calls are given as the source filed them. No cut-off for these calls is given here.

The nature of series [1]: Compound was tested for apparent dissociation constant at pH 10. It counts as ADME. The essentials: (§1)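 pKa values were determined potentiometrically on 0.001 M solutions with a pH meter. For one analogue the values came from least-squares analysis with activity corrections. Measurement temperature was recorded with each value, and standard deviations were reported.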
The nature of series [2]: Compound was tested for apparent dissociation constant at pH 13. Type of series: ADME. Summed up: as §1
Series [3] relates to L1210. Kind of series: Compound tested for inhibition of growth of L1210 cells in culture at 10e-4 M; NI = no inhibition. Type of series: functional, cell-based. To be noted: Mus musculus. Summed up: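 Murine L1210 leukemia cells were harvested in log phase and resuspended in RPMI 1640 with 10% fetal bovine serum at a starting density of 17.5×10^4 cells/mL. Analogue stock was 5×10⁻³ M in phosphate-buffered saline, pH 7.4, filter-sterilized, then serially diluted in medium. Final concentrations were 10⁻⁴ to 10⁻⁸ M. Cultures grew 72 h at 37 °C and were counted every 24 h by Coulter counter against untreated controls.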

Series [4] is described as follows: Compound was tested for apparent dissociation constant at pH 7. It counts as ADME. The essentials: as §1
Series [5] can be described thus: Compound was tested for apparent dissociation constant at pH 14. It counts as ADME. Summed up:
as §1

Series [6] in a line: Compound was tested for apparent dissociation constant at pH 9. Type of series: ADME. Summed up:
as §1

Regarding `O=C1Nc2[nH]cnc2S(=O)(=O)N1`, the pKa worked out at 8.99 in series [1], 11 in series [2] and 2.55 in series [4]. Further, the inhibition result in series [3] is “inactive”.
With `NC1=NS(=O)(=O)c2nc[nH]c2N1`, the pKa was determined as 11.6 in series [5] and 6.84 in series [6]. In addition, the inhibition entry in series [3] is “inactive”.
Consider `Nc1[nH]cnc1S(N)(=O)=O`, for which the inhibition entry in series [3] is “inactive”. For the same molecule, in series [4], the pKa came out at 9.43.
On the same counts, the results for `NS(=O)(=O)c1[nH]cnc1NC=O` are “inactive” and 8.7.
